Source: ChEMBL document CHEMBL1275589, “Molecular epidemiology, sequence types, and plasmid analyses of KPC-producing Klebsiella pneumoniae strains in Israel” (2010)
In brackets after ≈: the same amount, converted by molar mass.

Assays:
Klebsiella pneumoniae [1] = assay: Antimicrobial activity against carbapenem-resistant KPC-2 producing Klebsiella pneumoniae 365 transformant by agar dilution method; type: functional
Klebsiella pneumoniae [2] = assay: Antimicrobial activity against KPC-3 producing Klebsiella pneumoniae 549 ST 327 expressing beta-lactamase TEM-1 and CTX-M-2 by agar dilution method; type: functional
Klebsiella pneumoniae [3] = assay: Antimicrobial activity against carbapenem-resistant KPC-2 producing Klebsiella pneumoniae 531 transformant by agar dilution method; type: functional
Klebsiella pneumoniae [4] = assay: Antimicrobial activity against KPC-3 producing Klebsiella pneumoniae 557 ST 258 expressing beta-lactamase TEM-1 by agar dilution method
Klebsiella pneumoniae [5] = assay: Antimicrobial activity against carbapenem-resistant KPC-2 producing Klebsiella pneumoniae 526 transformant by agar dilution method; type: functional
Klebsiella pneumoniae [6] = assay: Antimicrobial activity against carbapenem-resistant KPC-2 producing Klebsiella pneumoniae 523 ST 340 expressing beta-lactamase TEM-1, SHV-11 and OXA-2 by agar dilution method; type: functional
Klebsiella pneumoniae [7] = assay: Antimicrobial activity against carbapenem-resistant KPC-2 producing Klebsiella pneumoniae 525 transformant by agar dilution method; type: functional
Klebsiella pneumoniae [8] = assay: Antimicrobial activity against carbapenem-resistant KPC-2 producing Klebsiella pneumoniae 588 ST 340 expressing beta-lactamase TEM-1 and SHV-11 by agar dilution method; type: functional
Klebsiella pneumoniae [9] = assay: Antimicrobial activity against carbapenem-resistant KPC-2 producing Klebsiella pneumoniae 365 ST 376 expressing beta-lactamase SHV-1, CTX-M-15 and OXA-4 by agar dilution method
Klebsiella pneumoniae [10] = assay: Antimicrobial activity against carbapenem-resistant KPC-2 producing Klebsiella pneumoniae 469 ST 277 expressing beta-lactamase SHV-27, CTX-M-15 and OXA-4 by agar dilution method; type: functional
Klebsiella pneumoniae [11] = assay: Antimicrobial activity against carbapenem-resistant KPC-2 producing Klebsiella pneumoniae 525 ST 376 expressing beta-lactamase SHV-1 by agar dilution method; type: functional
Klebsiella pneumoniae [12] = assay: Antimicrobial activity against KPC-3 producing Klebsiella pneumoniae 549 transformant by agar dilution method; type: functional
Klebsiella pneumoniae [13] = assay: Antimicrobial activity against carbapenem-resistant KPC-2 producing Klebsiella pneumoniae 588 transformant by agar dilution method; type: functional
Klebsiella pneumoniae [14] = assay: Antimicrobial activity against KPC-3 producing Klebsiella pneumoniae 557 transformant by agar dilution method; type: functional
Klebsiella pneumoniae [15] = assay: Antimicrobial activity against carbapenem-resistant KPC-2 producing Klebsiella pneumoniae 523 transformant by agar dilution method; type: functional
Klebsiella pneumoniae [16] = assay: Antimicrobial activity against carbapenem-resistant KPC-2 producing Klebsiella pneumoniae 469 transformant by agar dilution method; type: functional
Klebsiella pneumoniae [17] = assay: Antimicrobial activity against carbapenem-resistant KPC-2 producing Klebsiella pneumoniae 475 ST 277 expressing beta-lactamase SHV-27, CTX-M-15 and OXA-4 by agar dilution method; type: functional
Klebsiella pneumoniae [18] = assay: Antimicrobial activity against carbapenem-resistant KPC-2 producing Klebsiella pneumoniae 531 ST 376 expressing beta-lactamase SHV-1 by agar dilution method; type: functional
Klebsiella pneumoniae [19] = assay: Antimicrobial activity against carbapenem-resistant KPC-2 producing Klebsiella pneumoniae 526 ST 376 expressing beta-lactamase SHV-1 by agar dilution method; type: functional
Escherichia coli = assay: Antimicrobial activity against Escherichia coli Genehogs by agar dilution method; type: functional
Summary of the method: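 Carbapenem MICs by agar dilution, interpreted per CLSI. FDA Enterobacteriaceae breakpoints applied: susceptible ≤2 μg/ml, intermediate 4 μg/ml, resistant ≥8 μg/ml. Transformants were made in recipient E. coli GeneHogs with purified plasmid DNA.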

Klebsiella pneumoniae [20] = assay: Antimicrobial activity against carbapenem-resistant KPC-2 producing Klebsiella pneumoniae 475 transformant by agar dilution method; type: functional

C[C@@H](O)[C@H]1C(=O)N2C(C(=O)O)=C(S[C@@H]3CN[C@H](C(=O)Nc4cccc(C(=O)O)c4)C3)[C@H](C)[C@H]12
MIC (Klebsiella pneumoniae [1]): 8 µg/mL (≈ 16.8 µM)
MIC (Klebsiella pneumoniae [2]): 32 µg/mL (≈ 67.3 µM)
MIC (Klebsiella pneumoniae [3]): 2 µg/mL (≈ 4.21 µM)
MIC (Klebsiella pneumoniae [4]): 256 µg/mL (≈ 538 µM)
MIC (Klebsiella pneumoniae [5]): 8 µg/mL (≈ 16.8 µM)
MIC (Klebsiella pneumoniae [6]): 64 µg/mL (≈ 135 µM)
MIC (Klebsiella pneumoniae [7]): 4 µg/mL (≈ 8.41 µM)
MIC (Klebsiella pneumoniae [8]): 128 µg/mL (≈ 269 µM)
MIC (Klebsiella pneumoniae [9]): 64 µg/mL (≈ 135 µM)
MIC (Klebsiella pneumoniae [10]): 64 µg/mL (≈ 135 µM)
MIC (Klebsiella pneumoniae [11]): 128 µg/mL (≈ 269 µM)
MIC (Klebsiella pneumoniae [12]): 4 µg/mL (≈ 8.41 µM)
MIC (Klebsiella pneumoniae [13]): 8 µg/mL (≈ 16.8 µM)
MIC (Klebsiella pneumoniae [14]): 4 µg/mL (≈ 8.41 µM)
MIC (Klebsiella pneumoniae [15]): 8 µg/mL (≈ 16.8 µM)
MIC (Klebsiella pneumoniae [16]): 4 µg/mL (≈ 8.41 µM)
MIC (Klebsiella pneumoniae [17]): 128 µg/mL (≈ 269 µM)
MIC (Klebsiella pneumoniae [18]): 128 µg/mL (≈ 269 µM)
MIC (Klebsiella pneumoniae [19]): 64 µg/mL (≈ 135 µM)
MIC (Escherichia coli): 0.012 µg/mL (≈ 0.0252 µM)
MIC (Klebsiella pneumoniae [20]): 8 µg/mL (≈ 16.8 µM)

NCC[C@H](O)C(=O)N[C@@H]1C[C@H](N)[C@@H](O[C@H]2O[C@H](CN)[C@@H](O)[C@H](O)[C@H]2O)[C@H](O)[C@H]1O[C@H]1O[C@H](CO)[C@@H](O)[C@H](N)[C@H]1O [AMIKACIN]
MIC (Klebsiella pneumoniae [1]): < 2 µg/mL
MIC (Klebsiella pneumoniae [2]): < 2 µg/mL
MIC (Klebsiella pneumoniae [3]): 16 µg/mL (≈ 27.3 µM)
MIC (Klebsiella pneumoniae [4]): 32 µg/mL (≈ 54.6 µM)
MIC (Klebsiella pneumoniae [5]): 8 µg/mL (≈ 13.7 µM)
MIC (Klebsiella pneumoniae [6]): 16 µg/mL (≈ 27.3 µM)
MIC (Klebsiella pneumoniae [7]): 16 µg/mL (≈ 27.3 µM)
MIC (Klebsiella pneumoniae [8]): 32 µg/mL (≈ 54.6 µM)
MIC (Klebsiella pneumoniae [9]): 4 µg/mL (≈ 6.83 µM)
MIC (Klebsiella pneumoniae [10]): 4 µg/mL (≈ 6.83 µM)
MIC (Klebsiella pneumoniae [11]): 8 µg/mL (≈ 13.7 µM)
MIC (Klebsiella pneumoniae [13]): 32 µg/mL (≈ 54.6 µM)
MIC (Klebsiella pneumoniae [14]): < 2 µg/mL
MIC (Klebsiella pneumoniae [15]): > 64 µg/mL
MIC (Klebsiella pneumoniae [16]): 16 µg/mL (≈ 27.3 µM)
MIC (Klebsiella pneumoniae [17]): < 2 µg/mL
MIC (Klebsiella pneumoniae [18]): 8 µg/mL (≈ 13.7 µM)
MIC (Klebsiella pneumoniae [19]): 4 µg/mL (≈ 6.83 µM)
MIC (Escherichia coli): < 2 µg/mL
MIC (Klebsiella pneumoniae [20]): 8 µg/mL (≈ 13.7 µM)

C[C@H]1[C@H](NC(=O)/C(=N\OC(C)(C)C(=O)O)c2csc(N)n2)C(=O)N1S(=O)(=O)O [AZTREONAM]
MIC (Klebsiella pneumoniae [1]): > 64 µg/mL
MIC (Klebsiella pneumoniae [2]): > 64 µg/mL
MIC (Klebsiella pneumoniae [3]): 64 µg/mL (≈ 147 µM)
MIC (Klebsiella pneumoniae [4]): > 64 µg/mL
MIC (Klebsiella pneumoniae [5]): > 64 µg/mL
MIC (Klebsiella pneumoniae [6]): > 64 µg/mL
MIC (Klebsiella pneumoniae [7]): > 64 µg/mL
MIC (Klebsiella pneumoniae [8]): > 64 µg/mL
MIC (Klebsiella pneumoniae [9]): > 64 µg/mL
MIC (Klebsiella pneumoniae [10]): > 64 µg/mL
MIC (Klebsiella pneumoniae [11]): > 64 µg/mL
MIC (Klebsiella pneumoniae [12]): > 64 µg/mL
MIC (Klebsiella pneumoniae [13]): > 64 µg/mL
MIC (Klebsiella pneumoniae [14]): > 64 µg/mL
MIC (Klebsiella pneumoniae [15]): > 64 µg/mL
MIC (Klebsiella pneumoniae [16]): 32 µg/mL (≈ 73.5 µM)
MIC (Klebsiella pneumoniae [17]): > 64 µg/mL
MIC (Klebsiella pneumoniae [18]): > 64 µg/mL
MIC (Klebsiella pneumoniae [19]): > 64 µg/mL
MIC (Escherichia coli): < 1 µg/mL
MIC (Klebsiella pneumoniae [20]): 32 µg/mL (≈ 73.5 µM)

CC(C)(O/N=C(\C(=O)N[C@@H]1C(=O)N2C(C(=O)[O-])=C(C[n+]3ccccc3)CS[C@H]12)c1csc(N)n1)C(=O)O [CEFTAZIDIME]
MIC (Klebsiella pneumoniae [1]): 16 µg/mL (≈ 29.3 µM)
MIC (Klebsiella pneumoniae [2]): 16 µg/mL (≈ 29.3 µM)
MIC (Klebsiella pneumoniae [3]): 16 µg/mL (≈ 29.3 µM)
MIC (Klebsiella pneumoniae [4]): > 64 µg/mL
MIC (Klebsiella pneumoniae [5]): 16 µg/mL (≈ 29.3 µM)
MIC (Klebsiella pneumoniae [6]): 16 µg/mL (≈ 29.3 µM)
MIC (Klebsiella pneumoniae [7]): 16 µg/mL (≈ 29.3 µM)
MIC (Klebsiella pneumoniae [8]): 16 µg/mL (≈ 29.3 µM)
MIC (Klebsiella pneumoniae [9]): > 64 µg/mL
MIC (Klebsiella pneumoniae [10]): > 64 µg/mL
MIC (Klebsiella pneumoniae [11]): > 64 µg/mL
MIC (Klebsiella pneumoniae [12]): > 64 µg/mL
MIC (Klebsiella pneumoniae [13]): 16 µg/mL (≈ 29.3 µM)
MIC (Klebsiella pneumoniae [14]): > 64 µg/mL
MIC (Klebsiella pneumoniae [15]): 16 µg/mL (≈ 29.3 µM)
MIC (Klebsiella pneumoniae [16]): > 64 µg/mL
MIC (Klebsiella pneumoniae [17]): 16 µg/mL (≈ 29.3 µM)
MIC (Klebsiella pneumoniae [18]): > 64 µg/mL
MIC (Klebsiella pneumoniae [19]): > 64 µg/mL
MIC (Escherichia coli): < 1 µg/mL
MIC (Klebsiella pneumoniae [20]): 16 µg/mL (≈ 29.3 µM)

CO/N=C(\C(=O)N[C@@H]1C(=O)N2C(C(=O)O)=C(CSc3nc(=O)c(O)nn3C)CS[C@H]12)c1csc(N)n1 [CEFTRIAXONE]
MIC (Klebsiella pneumoniae [2]): > 64 µg/mL
MIC (Klebsiella pneumoniae [3]): 16 µg/mL (≈ 28.9 µM)
MIC (Klebsiella pneumoniae [4]): > 64 µg/mL
MIC (Klebsiella pneumoniae [5]): 32 µg/mL (≈ 57.7 µM)
MIC (Klebsiella pneumoniae [6]): 16 µg/mL (≈ 28.9 µM)
MIC (Klebsiella pneumoniae [7]): 8 µg/mL (≈ 14.4 µM)
MIC (Klebsiella pneumoniae [8]): > 64 µg/mL
MIC (Klebsiella pneumoniae [9]): > 64 µg/mL
MIC (Klebsiella pneumoniae [10]): > 64 µg/mL
MIC (Klebsiella pneumoniae [11]): > 64 µg/mL
MIC (Klebsiella pneumoniae [12]): 32 µg/mL (≈ 57.7 µM)
MIC (Klebsiella pneumoniae [13]): 32 µg/mL (≈ 57.7 µM)
MIC (Klebsiella pneumoniae [14]): 32 µg/mL (≈ 57.7 µM)
MIC (Klebsiella pneumoniae [15]): 32 µg/mL (≈ 57.7 µM)
MIC (Klebsiella pneumoniae [16]): > 64 µg/mL
MIC (Klebsiella pneumoniae [17]): 16 µg/mL (≈ 28.9 µM)
MIC (Klebsiella pneumoniae [18]): > 64 µg/mL
MIC (Klebsiella pneumoniae [19]): > 64 µg/mL
MIC (Escherichia coli): < 1 µg/mL
MIC (Klebsiella pneumoniae [20]): 32 µg/mL (≈ 57.7 µM)
